# Screening results deposited in PubChem BioAssay by several laboratories.
# This is a sample that favours compounds with a hit; in the whole collection about 2.4% have one here.
# UBC13 polyUb: inhibitors of human UBC13 polyubiquitin chain formation; P61088; TR-FRET; inhibition, % at 20 µM; 330,000 tested, 0.47% active; AID 485273; in the data active means inhibition above about 45%, passing the limit was not always enough
# Target sequence (P61088 whole entry, looked up): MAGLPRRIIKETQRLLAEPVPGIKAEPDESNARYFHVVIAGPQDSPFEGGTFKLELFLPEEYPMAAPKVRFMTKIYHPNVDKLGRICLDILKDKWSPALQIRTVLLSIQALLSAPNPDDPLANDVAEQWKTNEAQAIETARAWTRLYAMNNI
# DNA FID counter: displaces DNA intercalator in HCV helicase counter-screen | DNA fluorescent intercalator displacement, fluorescence | AID 1845 | 290,000 tested, 0.17% active | inhibition, % at 7.9 µM; in the data active means inhibition above about 37%;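 further: 0% = vehicle and 100% = reference compound; higher means more ethidium bromide displaced from hairpin DNA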
# TMEM16A inh: blocks the mouse calcium-activated chloride channel TMEM16A | HEK293 TMEM16A/YFP iodide influx fluorescence, ionomycin | normalized B-score (activity score, 25-100; higher = stronger inhibition) at 10 µM | 310,000 tested, 1.2% active;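 active means ratio plate-corrected score three or more library SD toward inhibition, starting fluorescence score within five deviations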;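 further: score derived from kinetic fluorescence span divided by baseline fluorescence per well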
# Apaf-1 inh: inhibitors of human Apaf-1 apoptosome; reconstituted apoptosome caspase-3 activity, DEVD-Rh110 fluorescence; 330,000 tested, 0.71% active; inhibition, % at 20 µM; O14727; active means inhibition of at least 40% at 20 µM;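 further: plate controls were DMSO wells for no effect and DEVD-CHO caspase inhibitor wells for full effect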
#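 System – cell-free apoptosome with Apaf-1, procaspase-3 and caspase-9 · Buffer or medium – pH 7.5 Hepes buffer with CHAPS, BSA, DTT · Also added – cytochrome c with DEVD-Rh110 · Times – 30 min compound preincubation, 50 min activation, room temperature · Technique – Rh110 fluorescence intensity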
# TMEM16A act: activates or potentiates the mouse TMEM16A chloride channel; HEK293 TMEM16A/YFP-H148Q/I152L, iodide quench fluorescence; hits give low values; 340,000 tested, 0.3% active; Q8BHY3; AID 623877; B-score at 10 µM;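 active means fluorescence-ratio B-score plate-corrected deviation score at least 3 library SD below zero, with starting fluorescence score within 5 deviations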;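 further: channel opened by trigger with iodide after compound preincubation; score built on the fluorescence ratio of max minus min over baseline; more negative score means more quench and so TMEM16A activation or potentiation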
# Numbers without * were called inactive; i = inactive; / = no result shown.
SMILES,UBC13 polyUb,DNA FID counter,TMEM16A inh,Apaf-1 inh,TMEM16A act
COc1ccc(CCNCC(O)COc2cccc(Br)c2)cc1OC (configuration not stated),2,11,i,-12,i
O=C(O)CSCC(=O)N(Cc1ccccc1)c1nc(-c2ccccc2)c(-c2ccccc2)s1,-12,7,100*,19,i
Cn1cnnc1SCC(=O)Nc1ncc([N+](=O)[O-])s1,-20,/,/,3,i
COc1ccc(C)cc1Nc1n[n+](-c2ccccc2)c(-c2c(Cl)cccc2Cl)s1,26,17,100*,34,/
COc1ccc2sc(-c3ccccc3OC)c(-c3ccc(OCCN4CCOCC4)cc3)c2c1,/,/,/,28,i
COc1ccc(OCC(=O)Nc2c(C(=O)N(CCN(C)C)Cc3ccco3)oc3ccccc23)cc1,9,41*,i,20,i
COc1ccc(C(C)NC(=O)c2ccncc2)cc1 (configuration not stated),-2,-1,i,-14,i
COc1ccc(C2NCCc3c2[nH]c2ccccc32)cc1COc1ccc(F)cc1 (configuration not stated),47*,25,i,-6,i
OCCN1CCN(c2nc(-c3ccccc3)nc3c2oc2ccccc23)CC1,4,43*,i,5,i
C=CCCCN(Cc1ccccc1)S(=O)(=O)c1ccccc1Br,15,/,25*,14,-6.2*
N#C/C(=N\Nc1ccc(Cl)cc1)C(=O)c1ccsc1,-15,-8,i,0,i
CCN1CCN(c2cc(C)c3cc(NC(=S)N4CCN(c5ccccc5)CC4)ccc3n2)CC1,18,21,i,8,i
Cc1ccc(S(=O)(=O)Nc2cccc(C(=O)NCCCN3CCCC3=O)c2)cc1F,20,/,i,24,i
O=C(CSc1nc2nc(-c3cccs3)cc(C(F)(F)F)c2c(=O)[nH]1)Nc1c(F)c(F)c(F)c(F)c1F,-12,-2,100*,0,i
O=C(C[n+]1cc(-c2ccc(Cl)cc2)n2c1CCC2)N1c2ccccc2Sc2ccccc21,8,20,i,10,i
Nc1ncc(Br)cc1S(=O)(=O)Nc1cc(C(F)(F)F)cc(C(F)(F)F)c1,-21,-21,100*,17,-5*
Cc1ccc(C)n1-c1ccc(N2CCOCC2)cc1,-13,-15,i,3,i
CN1C(=O)/C(=C/c2ccccc2Cl)Sc2ccc(C(=O)N3CCCC3)cc21,7,-65,100*,20,i
CCN(CC)C(=O)Cn1cc(S(=O)(=O)CC(=O)NCc2ccc(F)cc2)c2ccccc21,4,-40,i,12,i
COc1ccc2oc(=N)c(C(=O)Nc3ccccc3Cl)cc2c1,-6,-2,i,19,i
CC1Oc2cc3oc4c(O)c(O)ccc4c(=O)c3c(O)c2C1(C)C (configuration not stated),-13,/,100*,-10,i
CCc1ccc([C@@H]2CC=C(C(=O)O)[C@H](c3ccc(C)cc3)N2S(=O)(=O)c2ccc(C)cc2)cc1,-5,/,/,23,/
O=[N+]([O-])c1cc([N+](=O)[O-])c2nonc2c1Nc1ccccc1O,-79,3,100*,31,i
COc1cc(/C=N/NC(=O)CCn2c3ccccc3c3ccccc32)ccc1O,21,-1,25*,2,i
Cc1ccc(S(=O)(=O)N2[C@@H](c3ccc(Br)cc3)C(C(=O)O)=CC[C@H]2c2cccc(Cl)c2)cc1,-23,/,/,14,/
CCCS(=O)(=O)N1CCN(C2CCC(C)CC2)CC1 (configuration not stated),8,7,i,-1,i
CC(C)n1cnc2c(Nc3ccc(C(=O)O)cc3)nc(Cl)nc21,9,/,i,-6,i
Cc1cccc(OCC(=O)Nc2ccc3c(c2)nc(CCN2CCN(c4ccccn4)CC2)n3C)c1,7,10,100*,16,i
CN(c1ccccc1)S(=O)(=O)c1ccc(C(=O)NNC(=O)c2ccccc2)cc1,-2,/,/,2,i
